Laboratory results taken from ChEMBL document CHEMBL4382192, “Discovery of a potent dual ALK and EGFR T790M inhibitor” (Eur J Med Chem, 2017).

Tests used:
[1] = target: Mitogen-activated protein kinase kinase kinase 6 (Homo sapiens) (UniProt O95382); experiment: Binding affinity to wild-type human partial length ASK2 (M278 to R972 residues) expressed in mammalian expression system assessed as residual binding level at 1 uM by Kinomescan method relative to control
[2] = target: Serine/threonine-protein kinase 17B (Homo sapiens) (UniProt O94768); experiment: Binding affinity to wild-type human full length DRAK2 (M1 to C372 residues) expressed in bacterial expression system assessed as residual binding level at 1 uM by Kinomescan method relative to control
[3] = test system: Epidermal growth factor receptor (Homo sapiens), P00533 [UNDEFINED MUTATION]; experiment: Binding affinity to human partial length EGFR L747-E749del/A750P mutant expressed in bacterial expression system assessed as residual binding level at 1 uM by Kinomescan method relative to control
Procedure, shortened: (§1)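 Kinome-wide selectivity panel run by the KINOMEscan method, with the test compound at a single concentration of 1 μM. Wild-type and mutant kinases were profiled in the same screen.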

[4] = Drug uptake in mouse plasma at 10 mg/kg, po after 2 hrs; type: ADME, organism-based
[5] = test system: Proto-oncogene tyrosine-protein kinase receptor Ret (Homo sapiens), P07949 [M918T]; experiment: Binding affinity to human partial length RET M918T mutant (E713 to D1014 residues) expressed in bacterial expression system assessed as residual binding level at 1 uM by Kinomescan method relative to control; procedure, shortened: as §1
[6] = target: Vascular endothelial growth factor receptor 1 (Homo sapiens) (UniProt P17948); experiment: Binding affinity to wild-type human partial length FLT1 (R781 to F1239 residues) expressed in bacterial expression system assessed as residual binding level at 1 uM by Kinomescan method relative to control
[7] = test system: Phosphatidylinositol 4,5-bisphosphate 3-kinase catalytic subunit alpha isoform (Homo sapiens), P42336 [H1047Y]; experiment: Binding affinity to human partial length PIK3CA H1047Y mutant (R108 to N1068 residues) expressed in mammalian expression system assessed as residual binding level at 1 uM by Kinomescan method relative to control
[8] = target: Atypical kinase COQ8A, mitochondrial (Homo sapiens) (UniProt Q8NI60); experiment: Binding affinity to wild-type human full length ADCK3 (M280 to Q647 residues) expressed in bacterial expression system assessed as residual binding level at 1 uM by Kinomescan method relative to control
[9] = target: MAP/microtubule affinity-regulating kinase 4 (Homo sapiens) (UniProt Q96L34); experiment: Binding affinity to wild-type human partial length MARK4 (K29 to G340 residues) expressed in bacterial expression system assessed as residual binding level at 1 uM by Kinomescan method relative to control
[10] = target: Dual specificity protein kinase CLK3 (Homo sapiens) (UniProt P49761); experiment: Binding affinity to wild-type human full length CLK3 (M1 to R490 residues) expressed in bacterial expression system assessed as residual binding level at 1 uM by Kinomescan method relative to control
[11] = test system: Epidermal growth factor receptor (Homo sapiens), P00533 [L858R,T790M]; experiment: Binding affinity to human partial length EGFR L858R/T790M double mutant (R669 to V1011 residues) expressed in mammalian expression system assessed as residual binding level at 1 uM by Kinomescan method relative to control; procedure, shortened: as §1
[12] = target: BMP-2-inducible protein kinase (Homo sapiens) (UniProt Q9NSY1); experiment: Binding affinity to wild-type human partial length BIKE (S34 to N329 residues) expressed in bacterial expression system assessed as residual binding level at 1 uM by Kinomescan method relative to control
[13] = test system: Epidermal growth factor receptor (Homo sapiens), P00533 [UNDEFINED MUTATION]; experiment: Binding affinity to human partial length EGFR L747-S752del/P753S mutant expressed in bacterial expression system assessed as residual binding level at 1 uM by Kinomescan method relative to control; procedure, shortened: as §1
[14] = target: Testis-specific serine/threonine-protein kinase 3 (Homo sapiens) (UniProt Q96PN8); experiment: Binding affinity to wild-type human full length TSSK3 (M1 to T268 residues) expressed in mammalian expression system assessed as residual binding level at 1 uM by Kinomescan method relative to control
[15] = target: Tyrosine-protein kinase Mer (Homo sapiens) (UniProt Q12866); experiment: Binding affinity to wild-type human partial length MERTK (R557 to L884 residues) expressed in bacterial expression system assessed as residual binding level at 1 uM by Kinomescan method relative to control
[16] = target: Mitogen-activated protein kinase kinase kinase kinase 1 (Homo sapiens) (UniProt Q92918); experiment: Binding affinity to wild-type human full length HPK1 (M1 to R799 residues) expressed in bacterial expression system assessed as residual binding level at 1 uM by Kinomescan method relative to control
[17] = target: Cyclin-dependent kinase 5 (Homo sapiens) (UniProt Q00535); experiment: Binding affinity to wild-type human full length CDK5 (M1 to P292 residues) expressed in bacterial expression system assessed as residual binding level at 1 uM by Kinomescan method relative to control
[18] = target: Non-receptor tyrosine-protein kinase TYK2 (Homo sapiens) (UniProt P29597); experiment: Binding affinity to wild-type human partial length TYK2 JH2 pseudokinase domain (G556 to D888 residues) expressed in mammalian expression system assessed as residual binding level at 1 uM by Kinomescan method relative to control
[19] = Metabolic stability in dog liver microsomes assessed as parent compound remaining at 1 uM after 30 mins in presence of NADPH by LC/MS/MS analysis; type: ADME, Canis lupus familiaris, Microsome; conditions: read-out: Stability
Procedure, shortened: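 Compound at 1 μM final with 0.5 mg/mL microsomal protein in 100 mM phosphate buffer pH 7.4 at 37 °C, started by adding an NADPH-regenerating system. Reactions were quenched with cold acetonitrile at 0 and 30 min and spun down. Supernatant was analysed by LC-MS/MS. The 0-min sample, quenched before NADPH addition, was set as 100%, and percent parent remaining came from peak areas.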

[20] = target: Bone morphogenetic protein receptor type-2 (Homo sapiens) (UniProt Q13873); experiment: Binding affinity to wild-type human partial length BMPR2 (R179 to Q526 residues) expressed in mammalian expression system assessed as residual binding level at 1 uM by Kinomescan method relative to control
[21] = target: STE20/SPS1-related proline-alanine-rich protein kinase (Homo sapiens) (UniProt Q9UEW8); experiment: Binding affinity to wild-type human partial length STK39 (P43 to I357 residues) expressed in mammalian expression system assessed as residual binding level at 1 uM by Kinomescan method relative to control
[22] = target: Ribosomal protein S6 kinase alpha-5 (Homo sapiens) (UniProt O75582); experiment: Binding affinity to wild-type human partial length N-terminal RPS6KA5 kinase domain 1 expressed in bacterial expression system assessed as residual binding level at 1 uM by Kinomescan method relative to control
[23] = target: MAP kinase-activated protein kinase 2 (Homo sapiens) (UniProt P49137); experiment: Binding affinity to wild-type human partial length MAPKAPK2 (V48 to D345 residues) expressed in bacterial expression system assessed as residual binding level at 1 uM by Kinomescan method relative to control
MAP kinase-activated protein kinase 2 (Homo sapiens), sequence (P49137 whole entry, looked up, the tested form may be a part): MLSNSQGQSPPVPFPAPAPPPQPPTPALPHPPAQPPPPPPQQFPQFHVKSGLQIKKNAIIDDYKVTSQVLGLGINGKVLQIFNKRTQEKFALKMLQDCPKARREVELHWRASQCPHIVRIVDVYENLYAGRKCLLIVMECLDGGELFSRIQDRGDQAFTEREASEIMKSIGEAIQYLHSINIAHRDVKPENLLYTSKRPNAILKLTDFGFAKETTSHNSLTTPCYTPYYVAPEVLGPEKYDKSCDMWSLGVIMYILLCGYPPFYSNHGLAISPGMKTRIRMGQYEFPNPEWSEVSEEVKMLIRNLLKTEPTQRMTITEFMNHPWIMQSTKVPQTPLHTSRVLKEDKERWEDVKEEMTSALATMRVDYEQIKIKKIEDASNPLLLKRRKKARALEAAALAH

Atypical kinase COQ8A, mitochondrial (Homo sapiens), sequence (Q8NI60 163-647 limits assumed): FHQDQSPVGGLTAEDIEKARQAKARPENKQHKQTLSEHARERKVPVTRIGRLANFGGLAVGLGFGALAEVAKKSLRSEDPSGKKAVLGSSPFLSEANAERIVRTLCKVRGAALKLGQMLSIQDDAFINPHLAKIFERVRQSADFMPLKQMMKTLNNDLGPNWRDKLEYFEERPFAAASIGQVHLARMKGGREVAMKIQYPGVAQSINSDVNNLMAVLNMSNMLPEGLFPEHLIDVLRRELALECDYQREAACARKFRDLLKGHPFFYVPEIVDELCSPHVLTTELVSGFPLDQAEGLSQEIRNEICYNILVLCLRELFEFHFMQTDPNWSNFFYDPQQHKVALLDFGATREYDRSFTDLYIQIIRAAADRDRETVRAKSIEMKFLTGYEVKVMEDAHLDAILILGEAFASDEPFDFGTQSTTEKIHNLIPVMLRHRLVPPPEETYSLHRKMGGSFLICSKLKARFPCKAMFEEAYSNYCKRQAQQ
Ribosomal protein S6 kinase alpha-5 (Homo sapiens), sequence (O75582 whole entry, looked up, the tested form may be a part): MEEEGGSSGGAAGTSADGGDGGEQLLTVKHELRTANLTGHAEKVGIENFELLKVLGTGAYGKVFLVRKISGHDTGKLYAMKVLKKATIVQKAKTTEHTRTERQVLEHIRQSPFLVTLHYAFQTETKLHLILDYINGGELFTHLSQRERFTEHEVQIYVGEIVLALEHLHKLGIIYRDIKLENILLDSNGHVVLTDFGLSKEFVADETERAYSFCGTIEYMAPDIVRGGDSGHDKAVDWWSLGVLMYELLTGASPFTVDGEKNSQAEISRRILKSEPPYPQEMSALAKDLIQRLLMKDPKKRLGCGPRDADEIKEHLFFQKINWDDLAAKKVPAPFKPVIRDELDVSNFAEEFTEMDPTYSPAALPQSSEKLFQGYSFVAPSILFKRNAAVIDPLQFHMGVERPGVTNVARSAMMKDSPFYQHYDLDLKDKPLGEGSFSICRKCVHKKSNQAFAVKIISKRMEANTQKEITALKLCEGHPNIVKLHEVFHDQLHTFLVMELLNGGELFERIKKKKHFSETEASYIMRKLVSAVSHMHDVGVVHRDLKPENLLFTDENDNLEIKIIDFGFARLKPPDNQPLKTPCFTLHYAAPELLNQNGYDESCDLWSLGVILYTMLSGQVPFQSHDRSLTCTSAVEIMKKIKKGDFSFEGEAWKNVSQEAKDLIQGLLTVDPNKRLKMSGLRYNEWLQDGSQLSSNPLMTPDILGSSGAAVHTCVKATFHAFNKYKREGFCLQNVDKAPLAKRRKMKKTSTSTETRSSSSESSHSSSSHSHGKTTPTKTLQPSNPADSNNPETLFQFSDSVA
Vascular endothelial growth factor receptor 1 (Homo sapiens), sequence (P17948 whole entry, the tested form may be a part, canonical isoform): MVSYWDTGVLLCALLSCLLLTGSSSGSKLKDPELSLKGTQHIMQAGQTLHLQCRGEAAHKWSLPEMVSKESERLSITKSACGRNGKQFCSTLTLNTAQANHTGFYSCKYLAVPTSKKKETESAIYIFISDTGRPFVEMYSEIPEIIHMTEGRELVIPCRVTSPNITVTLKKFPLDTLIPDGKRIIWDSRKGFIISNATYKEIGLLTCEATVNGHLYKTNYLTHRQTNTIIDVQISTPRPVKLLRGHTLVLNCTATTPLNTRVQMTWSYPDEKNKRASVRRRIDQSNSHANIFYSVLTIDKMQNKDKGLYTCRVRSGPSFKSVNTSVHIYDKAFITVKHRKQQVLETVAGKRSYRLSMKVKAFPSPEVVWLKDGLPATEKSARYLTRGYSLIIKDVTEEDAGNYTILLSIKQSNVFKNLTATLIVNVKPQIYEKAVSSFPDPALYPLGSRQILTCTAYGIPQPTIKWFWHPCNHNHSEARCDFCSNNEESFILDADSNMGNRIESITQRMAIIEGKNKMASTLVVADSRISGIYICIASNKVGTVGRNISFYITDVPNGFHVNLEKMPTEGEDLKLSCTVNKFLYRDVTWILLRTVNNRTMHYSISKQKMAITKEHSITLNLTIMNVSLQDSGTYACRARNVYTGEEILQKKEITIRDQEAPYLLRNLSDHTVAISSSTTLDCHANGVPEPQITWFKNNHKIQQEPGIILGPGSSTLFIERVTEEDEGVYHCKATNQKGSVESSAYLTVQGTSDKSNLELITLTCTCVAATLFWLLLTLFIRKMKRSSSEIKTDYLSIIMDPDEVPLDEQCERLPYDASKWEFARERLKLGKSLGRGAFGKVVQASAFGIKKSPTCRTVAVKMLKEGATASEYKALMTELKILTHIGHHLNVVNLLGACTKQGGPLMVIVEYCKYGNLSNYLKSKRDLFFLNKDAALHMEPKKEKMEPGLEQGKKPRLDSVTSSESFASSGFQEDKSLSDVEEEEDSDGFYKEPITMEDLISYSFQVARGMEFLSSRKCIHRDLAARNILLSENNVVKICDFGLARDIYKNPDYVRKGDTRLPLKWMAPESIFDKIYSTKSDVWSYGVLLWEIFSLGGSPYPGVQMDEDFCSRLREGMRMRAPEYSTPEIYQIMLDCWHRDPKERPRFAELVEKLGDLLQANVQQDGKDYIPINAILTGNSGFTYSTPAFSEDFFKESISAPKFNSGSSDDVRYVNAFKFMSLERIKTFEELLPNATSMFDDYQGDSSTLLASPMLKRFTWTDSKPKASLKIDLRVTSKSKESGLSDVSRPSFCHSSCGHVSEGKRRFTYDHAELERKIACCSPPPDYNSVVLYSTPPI
Non-receptor tyrosine-protein kinase TYK2 (Homo sapiens), sequence (P29597 whole entry, the tested form may be a part): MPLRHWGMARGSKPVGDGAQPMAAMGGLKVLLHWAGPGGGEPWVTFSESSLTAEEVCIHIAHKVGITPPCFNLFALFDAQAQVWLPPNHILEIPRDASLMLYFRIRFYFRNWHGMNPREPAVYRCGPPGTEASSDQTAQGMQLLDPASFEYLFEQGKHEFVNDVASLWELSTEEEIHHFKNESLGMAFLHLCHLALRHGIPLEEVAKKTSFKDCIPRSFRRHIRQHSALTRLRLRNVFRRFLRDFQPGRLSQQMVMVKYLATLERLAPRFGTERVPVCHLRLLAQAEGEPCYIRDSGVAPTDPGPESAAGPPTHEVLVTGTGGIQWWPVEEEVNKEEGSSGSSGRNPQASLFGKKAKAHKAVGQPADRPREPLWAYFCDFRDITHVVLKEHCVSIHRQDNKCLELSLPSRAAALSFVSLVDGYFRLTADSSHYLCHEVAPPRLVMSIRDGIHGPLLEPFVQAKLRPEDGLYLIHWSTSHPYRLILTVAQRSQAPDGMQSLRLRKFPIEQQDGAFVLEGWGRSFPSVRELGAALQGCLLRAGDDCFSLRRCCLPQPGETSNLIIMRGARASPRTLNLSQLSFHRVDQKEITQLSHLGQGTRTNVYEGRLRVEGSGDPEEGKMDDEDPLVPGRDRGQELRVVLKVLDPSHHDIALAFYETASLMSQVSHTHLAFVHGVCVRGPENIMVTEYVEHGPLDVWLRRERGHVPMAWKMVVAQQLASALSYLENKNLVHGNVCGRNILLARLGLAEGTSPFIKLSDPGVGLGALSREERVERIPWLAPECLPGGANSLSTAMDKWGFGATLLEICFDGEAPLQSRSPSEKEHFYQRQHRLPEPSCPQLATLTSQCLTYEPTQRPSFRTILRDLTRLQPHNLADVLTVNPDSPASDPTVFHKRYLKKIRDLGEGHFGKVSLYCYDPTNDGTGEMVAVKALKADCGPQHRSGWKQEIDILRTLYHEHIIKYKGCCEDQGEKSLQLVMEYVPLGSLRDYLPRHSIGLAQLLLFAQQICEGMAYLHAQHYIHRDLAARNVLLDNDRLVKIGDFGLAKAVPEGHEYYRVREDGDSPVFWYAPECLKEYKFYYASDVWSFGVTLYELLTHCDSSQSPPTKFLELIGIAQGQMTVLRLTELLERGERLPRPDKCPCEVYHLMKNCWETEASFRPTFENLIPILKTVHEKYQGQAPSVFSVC
Testis-specific serine/threonine-protein kinase 3 (Homo sapiens), sequence (Q96PN8 whole entry, the tested form may be a part): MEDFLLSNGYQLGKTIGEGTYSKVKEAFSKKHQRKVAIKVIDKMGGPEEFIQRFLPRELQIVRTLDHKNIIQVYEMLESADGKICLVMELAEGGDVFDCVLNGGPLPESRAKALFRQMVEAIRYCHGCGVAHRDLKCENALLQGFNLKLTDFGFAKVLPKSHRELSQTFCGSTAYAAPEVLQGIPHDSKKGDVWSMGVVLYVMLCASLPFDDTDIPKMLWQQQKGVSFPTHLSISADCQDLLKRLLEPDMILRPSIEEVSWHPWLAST
Dual specificity protein kinase CLK3 (Homo sapiens), sequence (P49761 whole entry, looked up, the tested form may be a part): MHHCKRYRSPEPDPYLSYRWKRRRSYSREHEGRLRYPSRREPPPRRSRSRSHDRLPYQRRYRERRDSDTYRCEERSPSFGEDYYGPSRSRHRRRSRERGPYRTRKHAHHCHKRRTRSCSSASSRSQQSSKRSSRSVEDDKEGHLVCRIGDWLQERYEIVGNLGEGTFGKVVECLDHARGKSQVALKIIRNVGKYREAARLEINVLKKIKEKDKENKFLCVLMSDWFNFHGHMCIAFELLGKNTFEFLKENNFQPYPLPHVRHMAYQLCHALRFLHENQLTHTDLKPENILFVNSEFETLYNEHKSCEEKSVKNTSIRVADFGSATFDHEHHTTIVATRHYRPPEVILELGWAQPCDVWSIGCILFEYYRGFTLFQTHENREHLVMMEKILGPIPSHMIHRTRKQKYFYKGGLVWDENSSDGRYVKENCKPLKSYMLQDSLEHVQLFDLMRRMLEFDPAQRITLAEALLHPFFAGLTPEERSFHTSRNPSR

C=CC(=O)Nc1cc(Nc2ncc(Cl)c(Nc3ccccc3S(=O)(=O)C(C)C)n2)c(OC)cc1N(C)CCN(C)C
Activity [1]: 21% | Activity [2]: 100% | Activity [3]: 0% | concentration at 2 h [4]: 150 nM | Activity [5]: 9.7% | Activity [6]: 47% | Activity [7]: 100% | Activity [8]: 100% | Activity [9]: 6% | Activity [10]: 23% | Activity [11]: 0.95% | Activity [12]: 92% | Activity [13]: 0% | Activity [14]: 46% | Activity [15]: 2.7% | Activity [16]: 15% | Activity [17]: 85% | Activity [18]: 100% | remaining at 0.5 h, 1 µM [19]: 17% | Activity [20]: 95% | Activity [21]: 20% | Activity [22]: 85% | Activity [23]: 100%
